From ChEMBL document CHEMBL1123095, “Synthesis and biological activity of 6-azacadeguomycin and certain 3,4,6-trisubstituted pyrazolo[3,4-d]pyrimidine ribonucleosides” (1985) come the findings set out here.

The test system of assay [1] is L1210. Briefly: In vitro inhibitory dose against L1210 leukemia cells was evaluated. As to conditions: Mus musculus, read-out: ID50 (the source's name). The assay is classed as functional. The method in brief:
(§1)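 Murine leukemia L1210 or lymphoid neoplasm P388 cells were grown in RPMI 1640 with 10% fetal bovine serum and 20 mM Hepes. Cells at 1 × 10⁵ cells/mL received filter-sterilized compound dissolved in growth medium, in duplicate at log concentrations from 1×10⁻⁷ to 1×10⁻⁴ M. After 48 h at 37 °C, cells were counted on a Coulter counter. Growth was expressed as percent of untreated control, and ID₅₀ was taken as the concentration giving 50% growth inhibition.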

Assay [2] has as its system Vero. In words: In vitro antiviral activity against Parainfluenza type 3 was evaluated. The assay is classed as functional. The following applies: Chlorocebus sabaeus, read-out: ED50 (the source's name).
Assay [3] deals with Vero. In words: In vitro antiviral activity against measles virus was evaluated. The assay is classed as functional. As to conditions: Chlorocebus sabaeus, read-out: ED50 (the source's name).
The test system of assay [4] is Vero. In words: In vitro antiviral activity against vaccinia virus was evaluated. The assay is classed as functional. As to conditions: Chlorocebus sabaeus, read-out: ED50 (the source's name).
In assay [5] the test system is Vero. In words: Toxicity level was reported. The assay is classed as functional, Chlorocebus sabaeus.
In assay [6] the test system is P388. Briefly: In vitro inhibitory dose against P388 cells was evaluated. The assay is classed as functional. As to conditions: Mus musculus, read-out: ID50 (the source's name). The procedure, abridged:
as §1

The test system of assay [7] is Vero. In words: In vitro antiviral activity against herpes simplex virus type 2 virus was evaluated. The assay is classed as functional. As to conditions: Chlorocebus sabaeus, read-out: ED50 (the source's name).
The subject of assay [8] is Vero. In words: Toxicity level was reported; None. The following applies: Chlorocebus sabaeus. The assay is classed as functional, cell-based.
Assay [9] deals with Vero. In words: Toxicity level was reported; none. Format: functional, cell-based. The following applies: Chlorocebus sabaeus.
The test system of assay [10] is P388. Briefly: In vitro inhibitory dose against P388 cells was evaluated; Inactive at 10^-4M. As to conditions: Mus musculus. The assay is classed as functional, cell-based. The method in brief:
(§2)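 L1210 murine leukemia or P388 lymphoid neoplasm cells in RPMI 1640 with 10% fetal bovine serum and 20 mM Hepes, adjusted to 1 × 10⁵ cells/mL. Compounds dissolved in medium, filter-sterilized, tested in duplicate at log concentrations 1×10⁻⁷ to 1×10⁻⁴ M. After 48 h at 37 °C, Coulter cell counts; growth as percent of untreated control; ID₅₀ is the concentration giving 50% growth inhibition.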

Assay [11] relates to L1210. In words: In vitro inhibitory dose against L1210 leukemia cells was evaluated; Inactive at 10^-4M. As to conditions: Mus musculus. The assay is classed as functional, cell-based. The method in brief: as §2
The subject of assay [12] is P388. In words: Percent inhibition against P388 cell growth at concentration 10e-4 was reported. Format: functional, Mus musculus. The procedure, abridged: as §2
Assay [13] relates to L1210. In words: Percent inhibition against L1210 cell growth at concentration 10e-4 was reported. Format: functional, Mus musculus. The procedure, abridged:
as §2

Assay [14] has as its system L1210. Briefly: In vitro inhibitory dose against L1210 leukemia cells was evaluated; Inactive at 10e-4 concentration. Format: functional, cell-based. The following applies: Mus musculus. The procedure, abridged: as §1
Assay [15] has as its system P388. Briefly: In vitro inhibitory dose against P388 cells was evaluated; Inactive at 10e-4 concentration. Format: functional, cell-based. As to conditions: Mus musculus. The method in brief: as §1
Assay [16] concerns L1210. Briefly: Percent inhibition against L1210 cell growth at concentration 10e-4 was reported. Format: functional, Mus musculus. The procedure, abridged: as §1
Assay [17] deals with P388. In words: Percent inhibition against P388 cell growth at concentration 10e-4 was reported; Inative at 10^-4M. The assay is classed as functional, cell-based. The following applies: Mus musculus. The procedure, abridged: as §1

The source made the active and inactive calls. No cut-off for these calls is given here.

Take `Nc1nc2c(c(Br)nn2C2O[C@H](CO)[C@@H](O)[C@H]2O)c(=O)[nH]1` (some centres undefined): the IC50 in the assay with L1210 [1] and with P388 [6] was 36 µM throughout. The EC50 in the assay with Vero [2] is over 5000 µM; in the assay on Vero [3], 20 µM; in the assay on Vero [4] it was 76 µM; in the assay with Vero [7], 180 µM. In the assay on Vero [5], this molecule returned a Toxic level of 1.6 mM.
Regarding `N#Cc1nn(C2O[C@H](CO)[C@@H](O)[C@H]2O)c2nc(N)[nH]c(=O)c12` (some centres undefined), the IC50 in the assay on L1210 [1] is 22 µM; in the assay on P388 [6] it was 21 µM. For the same molecule, the EC50 is 220 µM with Vero [2], 54 µM in the assay on Vero [3], 140 µM in the assay with Vero [4] and 100 µM in the assay on Vero [7]. The Toxic level result with Vero [8] is “None”.
Turning to `NC(=O)c1ncn([C@@H]2O[C@H](CO)[C@@H](O)[C@H]2O)n1` [RIBAVIRIN], the EC50 in the assay on Vero [2] is 160 µM; in the assay with Vero [3], 33 µM; in the assay on Vero [4] it was 85 µM; in the assay with Vero [7] it was 190 µM. Further, the Toxic level result in the assay with Vero [9] was “Non-toxic”.
For the molecule `Oc1[nH]c(Br)nc2nncc1-2`, the EC50 in the assay with Vero [2] is over 5000 µM; with Vero [3], over 5000 µM; with Vero [4], 430 µM; with Vero [7] it was 1600 µM. This molecule also gave a Toxic level with Vero [5] of 1.6 mM.
For `NC(=O)c1[nH]nc2nc(S)nc(O)c12`, the EC50 is 390 µM in the assay with Vero [2], over 500 µM with Vero [3] and 180 µM in the assay with Vero [7]. The Toxic level result in the assay on Vero [8] is “None”.
Consider `NC(=O)c1c[se]c([C@@H]2O[C@H](CO)[C@@H](O)[C@H]2O)n1`, for which the EC50 is 3.2 µM in the assay with Vero [2], 3.2 µM in the assay with Vero [3], 9.8 µM in the assay on Vero [4] and 14 µM in the assay with Vero [7]. Besides, in the assay with Vero [9], the Toxic level entry is “inactive”.
Consider `Nc1nc2c(c(C(=O)O)nn2C2O[C@H](CO)[C@@H](O)[C@H]2O)c(=O)[nH]1` (some centres undefined), for which the ID50 entry with P388 [10] and in the assay on L1210 [11] was “inactive” throughout. The EC50 in the assay on Vero [2], in the assay with Vero [3], with Vero [4] and in the assay on Vero [7] was over 5000 µM in each case. Also, the Toxic level entry in the assay on Vero [8] was “None”.
In the case of `NC(=O)c1nn(C2O[C@H](CO)[C@@H](O)[C@H]2O)c2nc(N)[nH]c(=O)c12` (some centres undefined), the EC50 in the assay on Vero [2], with Vero [3], in the assay on Vero [4] and in the assay on Vero [7] was over 500 µM throughout. Moreover, the Inhibition is listed as 22% with P388 [12] and 30% in the assay with L1210 [13]. Also, the Toxic level result with Vero [8] is recorded as “None”.
As to `Nc1nc2c(cnn2C2O[C@H](CO)[C@@H](O)[C@H]2O)c(=O)[nH]1` (some centres undefined), the ID50 entry in the assay with L1210 [14] and in the assay on P388 [15] was “inactive” each time. The results for the EC50 in the assay with Vero [2], in the assay on Vero [4] and with Vero [7] were over 5000 µM, 1000 µM and 1600 µM, respectively. Further, the Toxic level result with Vero [9] is “inactive”.
Regarding `Oc1[nH]c(Br)nc2nnc(Br)c1-2`, the EC50 was over 5000 µM with Vero [2], over 5000 µM in the assay on Vero [3], 240 µM in the assay on Vero [4] and over 500 µM with Vero [7]. In the assay on Vero [5], this molecule showed a Toxic level of over 0.05 mM.
With `C[S+]([O-])c1nc(O)c2c(Br)[nH]nc2n1` (centres undefined), the EC50 with Vero [2] was over 5000 µM; in the assay with Vero [3] it was over 5000 µM; with Vero [4], 260 µM; in the assay on Vero [7], 1200 µM. The same molecule came in with a Toxic level in the assay with Vero [5] of over 0.5 mM.
Molecule `NC(=S)c1nn(C2O[C@H](CO)[C@@H](O)[C@H]2O)c2nc(N)[nH]c(=O)c12` (some centres undefined) gave an Inhibition in the assay on L1210 [16] of 43%. For the same molecule, the EC50 is 590 µM in the assay on Vero [2], 65 µM in the assay with Vero [3] and over 5000 µM with Vero [7]. For the same molecule, the Toxic level entry with Vero [8] was “None”. Also, the ID50 result in the assay on P388 [17] is “inactive”.
Regarding `COc1nc2c(c(Br)nn2C2O[C@H](CO)[C@@H](O)[C@H]2O)c(=O)[nH]1` (some centres undefined), the EC50 with Vero [2] is over 2500 µM; in the assay on Vero [3], over 2500 µM; with Vero [4] it was 3500 µM; in the assay on Vero [7], 1600 µM. The Toxic level in the assay with Vero [5] turned out to be 2.5 mM.
On to `CSc1nc(O)c2c(C(N)=O)[nH]nc2n1`, for which the EC50 in the assay with Vero [2] is over 500 µM; in the assay with Vero [3], over 500 µM; in the assay on Vero [4] it was 330 µM; with Vero [7] it was 85 µM. Further, in the assay on Vero [5], the Toxic level was over 0.5 mM.
